Assay results reported in PMC7781011 (Journal of Inflammation Research, 2020).
pKd: −log10 of the molar value.

How the values were obtained:
rat mPGES-1 = target: T1, rat mPGES-1 (Rattus norvegicus, UniProt Q9JHF3); test: Binding assay using isothermal titration calorimetry
T1 sequence (Q9JHF3 1-153): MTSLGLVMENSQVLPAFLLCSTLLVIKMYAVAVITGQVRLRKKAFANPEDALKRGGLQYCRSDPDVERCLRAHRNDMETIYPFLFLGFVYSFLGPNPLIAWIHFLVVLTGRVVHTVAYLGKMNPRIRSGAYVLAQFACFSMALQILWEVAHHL
Summary of the method: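 Rat mPGES-1 isolated from vas deferens and seminal vesicles. Compound (up to 1 mM) and protein (1 mM) dissolved in PBS and degassed. Serial compound injections made into enzyme cell. KD derived by fitting the binding isotherm.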

human COX-2 = target: T2, human COX-2 (Homo sapiens, UniProt P35354); test: Circular dichroism, change in secondary structure; conditions: CD, Human COX-2, LFA-9 10 µM
T2 sequence (P35354 18-604): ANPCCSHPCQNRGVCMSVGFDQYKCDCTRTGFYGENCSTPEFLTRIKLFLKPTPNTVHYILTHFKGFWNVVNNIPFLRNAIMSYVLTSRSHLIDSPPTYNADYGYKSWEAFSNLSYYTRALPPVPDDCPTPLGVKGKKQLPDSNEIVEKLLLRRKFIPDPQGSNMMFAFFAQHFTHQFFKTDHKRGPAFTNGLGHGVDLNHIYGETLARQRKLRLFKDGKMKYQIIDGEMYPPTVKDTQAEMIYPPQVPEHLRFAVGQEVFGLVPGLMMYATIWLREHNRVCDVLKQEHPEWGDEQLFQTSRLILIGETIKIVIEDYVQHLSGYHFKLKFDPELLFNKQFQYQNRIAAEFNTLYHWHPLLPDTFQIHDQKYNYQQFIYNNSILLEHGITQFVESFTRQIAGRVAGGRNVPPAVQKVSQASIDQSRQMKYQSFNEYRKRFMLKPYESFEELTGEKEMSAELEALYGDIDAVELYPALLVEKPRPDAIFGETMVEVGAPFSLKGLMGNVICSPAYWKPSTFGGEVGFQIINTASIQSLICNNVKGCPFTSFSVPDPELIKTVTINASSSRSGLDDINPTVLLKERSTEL
Summary of the method: (§1)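 Native and compound-treated (0.1–10 µM) enzymes in PBS pH 7.4 at final protein 200 µM. CD spectra corrected by subtracting buffer blanks. Percent change in secondary structure (α-helix, β-sheet) calculated with the CAPITO analysis server.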

human 5-LOX = target: T3, human 5-LOX (Homo sapiens, UniProt P09917); test: Circular dichroism, change in secondary structure; conditions: CD
T3 sequence (P09917 1-674): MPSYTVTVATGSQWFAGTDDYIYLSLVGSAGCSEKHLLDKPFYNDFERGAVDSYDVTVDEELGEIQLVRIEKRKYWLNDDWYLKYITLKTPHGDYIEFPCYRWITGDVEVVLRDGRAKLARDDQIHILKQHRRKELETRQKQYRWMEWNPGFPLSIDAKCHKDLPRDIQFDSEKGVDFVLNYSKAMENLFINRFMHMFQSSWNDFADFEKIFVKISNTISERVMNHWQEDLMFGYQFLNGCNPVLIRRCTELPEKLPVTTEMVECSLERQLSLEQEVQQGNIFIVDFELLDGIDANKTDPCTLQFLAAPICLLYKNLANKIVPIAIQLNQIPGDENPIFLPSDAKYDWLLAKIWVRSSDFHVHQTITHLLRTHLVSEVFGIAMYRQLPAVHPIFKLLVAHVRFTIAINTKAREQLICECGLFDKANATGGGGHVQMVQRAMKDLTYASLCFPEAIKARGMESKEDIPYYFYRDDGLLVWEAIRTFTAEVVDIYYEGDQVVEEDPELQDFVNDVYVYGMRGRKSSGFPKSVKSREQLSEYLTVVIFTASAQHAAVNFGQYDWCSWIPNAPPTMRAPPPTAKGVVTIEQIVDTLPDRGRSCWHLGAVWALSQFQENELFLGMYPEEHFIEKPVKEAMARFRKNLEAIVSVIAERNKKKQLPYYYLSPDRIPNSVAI
Summary of the method: as §1

[1] = system: CD68-positive inflammatory cell infiltration and TNF-α expression in paw tissue; test: Immunofluorescence and immunoblot analysis of carrageenan-injected paw tissue; format: in vivo; conditions: rat, 400 ppm, compared to the untreated control
Summary of the method: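 Paw tissue: 4-µm FFPE sections, citrate pH 6.0 epitope retrieval (99°C, 30 min). Blocked with serum/BSA 40 min. Alexa700-CD68 (1:50) and TNF-α (1:100) overnight at 4°C, Alexa488 secondary for TNF-α. Confocal imaging, stained cells counted by image analysis. Immunoblot: 20 µg protein, 12% SDS-PAGE, PVDF. CD68 and TNF-α (1:100), HRP secondary, ECL, β-actin loading control.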

[2] = system: normal colonocytes of rats; test: MTT assay; format: cell-based, rat; conditions: 0.1–100 µM, 24 hours
Summary of the method: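 Normal rat colonocytes exposed 24 h to compound (0.1–100 µM), then MTT reagent for 2 h at 37°C. Formazan dissolved in DMSO, absorbance read at 570 nm with 620 nm reference. Three independent experiments, expressed as percent viability.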

[3] = In vitro metabolic stability in activated liver S9 fraction; format: in vitro ADME; conditions: mouse liver S9 fraction activated with NADPH, UDPGA, GSH, PAPS; 500 µM
Summary of the method: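 Mouse or rat liver S9 fraction isolated and activated with NADPH, UDPGA, GSH and PAPS before compound addition. Samples taken at 0, 15, 30, 45 and 60 min. Compound extracted with acetonitrile and quantified by reversed-phase HPLC with PDA detection. Percent remaining calculated from peak areas at 0 and 60 min.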

CC1(C)Cc2c(-c3ccccc3)c(-c3ccc(Cl)cc3)c(CC(=O)NCC(=O)O)n2C1 [LFA-9, 2-[[2-[2-(4-chlorophenyl)-6,6-dimethyl-1-phenyl-5,7-dihydropyrrolizin-3-yl]acetyl]amino]acetic acid]
pKd (rat mPGES-1): 5.48
Change in Secondary Structure (human COX-2): No change in secondary structure
unfolding of α-helix of 5-LOX (human 5-LOX; 5-LOX, LFA-9 at 0.1 µM): 8.7%
unfolding of β-sheets of 5-LOX (human 5-LOX; 5-LOX, LFA-9 at 0.1 µM): 1%
Change in Secondary Structure: unfolding in α-helix (human 5-LOX; Human 5-LOX, LFA-9 0.12 µM): 8.7%
Change in Secondary Structure: unfolding in β-sheets (human 5-LOX; Human 5-LOX, LFA-9 0.12 µM): 1%
CD68-positive inflammatory cell infiltration in paw tissue [1]: significantly decreased
expression of TNF-α in paw tissue [1]: significantly decreased
cytotoxicity to normal rat colonic epithelial cells [2]: no cytotoxicity
LFA-9 remaining after 60-minutes incubation [3]: 96.1%
